Source: ChEMBL document CHEMBL1687785, “ampG gene of Pseudomonas aeruginosa and its role in β-lactamase expression” (2010)

Experiments:
[1] = target: Beta-lactamase (Pseudomonas aeruginosa (strain ATCC 15692 / PAO1 / 1C / PRS 101 / LMG12228)) (UniProt P24735); test: Activity of ampG deficient Pseudomonas aeruginosa PAO1 AmpC assessed as nitrocefin hydrolyzed per mg of protein at 10 ug/ml by UV spectrophotometry
Outline: (§1)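 P. aeruginosa cells induced 2 h with cefoxitin (1, 10 or 25 μg/ml; uninduced control). Crude extracts prepared by sonication. β-Lactamase measured by UV spectrophotometry with 100 μM nitrocefin as substrate. Specific activity given as nmol nitrocefin hydrolyzed per min per mg protein at 30°C, with protein by BCA against BSA standard. Triplicate inductions, averaged.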

[2] = target: Beta-lactamase (Pseudomonas aeruginosa (strain ATCC 15692 / PAO1 / 1C / PRS 101 / LMG12228)) (UniProt P24735); test: Activity of Pseudomonas aeruginosa PAK AmpC assessed as nitrocefin hydrolyzed per mg of protein at 10 ug/ml by UV spectrophotometry; outline: as §1
[3] = target: Beta-lactamase (Pseudomonas aeruginosa (strain ATCC 15692 / PAO1 / 1C / PRS 101 / LMG12228)) (UniProt P24735); test: Activity of ampG deficient Pseudomonas aeruginosa PAK AmpC harboring pZY0901 conferring resistance to gentamycin at 50 ug/ml assessed as nitrocefin substrate hydrolysis per mg of protein after 2 hrs by UV spectrophotometry
Outline: (§2)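 P. aeruginosa cells induced 2 h with […] cefoxitin. Crude sonicated extracts assayed by UV spectrophotometry with 100 μM nitrocefin substrate. Specific activity is nmol nitrocefin hydrolyzed per min per mg protein at 30°C, with protein by BCA against BSA standard. Triplicate inductions, averaged.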

[4] = target: Beta-lactamase (Pseudomonas aeruginosa (strain ATCC 15692 / PAO1 / 1C / PRS 101 / LMG12228)) (UniProt P24735); test: Activity of Pseudomonas aeruginosa PAO1 AmpC assessed as nitrocefin hydrolyzed per mg of protein at 1 ug/ml by UV spectrophotometry; outline: as §1
[5] = target: Beta-lactamase AmpC (Enterobacter cloacae) (UniProt P05364); test: Activity of gentamycin resistant Escherichia coli SNO301-1 AmpC harboring pEC1C carrying ampC, ampR from Enterobacter cloacae at 50 ug/ml assessed as nitrocefin substrate hydrolysis per mg of protein after 2 hrs by UV spectrophotometry
[6] = target: Beta-lactamase (Pseudomonas aeruginosa (strain ATCC 15692 / PAO1 / 1C / PRS 101 / LMG12228)) (UniProt P24735); test: Activity of ampG deficient Pseudomonas aeruginosa PAK AmpC assessed as nitrocefin hydrolyzed per mg of protein at 10 ug/ml by UV spectrophotometry; outline: as §1
[7] = target: Beta-lactamase (Pseudomonas aeruginosa (strain ATCC 15692 / PAO1 / 1C / PRS 101 / LMG12228)) (UniProt P24735); test: Activity of ampG deficient Pseudomonas aeruginosa PAK AmpC assessed as nitrocefin hydrolyzed per mg of protein at 1 ug/ml by UV spectrophotometry; outline: as §1
[8] = target: Beta-lactamase (Pseudomonas aeruginosa (strain ATCC 15692 / PAO1 / 1C / PRS 101 / LMG12228)) (UniProt P24735); test: Activity of Pseudomonas aeruginosa PAO1 AmpC assessed as nitrocefin hydrolyzed per mg of protein at 10 ug/ml by UV spectrophotometry; outline: as §1
[9] = target: Beta-lactamase (Pseudomonas aeruginosa (strain ATCC 15692 / PAO1 / 1C / PRS 101 / LMG12228)) (UniProt P24735); test: Activity of ampG deficient Pseudomonas aeruginosa PAK AmpC at 50 ug/ml assessed as nitrocefin substrate hydrolysis per mg of protein after 2 hrs by UV spectrophotometry; outline: as §2
[10] = target: Beta-lactamase (Pseudomonas aeruginosa (strain ATCC 15692 / PAO1 / 1C / PRS 101 / LMG12228)) (UniProt P24735); test: Activity of ampD, […], ampDh2 deficient Pseudomonas aeruginosa PAO1 AmpC at 50 ug/ml assessed as nitrocefin substrate hydrolysis per mg of protein after 2 hrs by UV spectrophotometry; outline: as §2
[11] = target: Beta-lactamase (Pseudomonas aeruginosa (strain ATCC 15692 / PAO1 / 1C / PRS 101 / LMG12228)) (UniProt P24735); test: Activity of ampD, […], ampDh2 and ampG deficient Pseudomonas aeruginosa PAO1 AmpC assessed as nitrocefin hydrolyzed per mg of protein at 1 ug/ml by UV spectrophotometry; outline: as §1
[12] = target: Beta-lactamase (Pseudomonas aeruginosa (strain ATCC 15692 / PAO1 / 1C / PRS 101 / LMG12228)) (UniProt P24735); test: Activity of ampD, ampDh2, ampDh3 and ampG deficient Pseudomonas aeruginosa PAO1 AmpC at 50 ug/ml assessed as nitrocefin substrate hydrolysis per mg of protein after 2 hrs by UV spectrophotometry; outline: as §2
[13] = target: Beta-lactamase (Pseudomonas aeruginosa (strain ATCC 15692 / PAO1 / 1C / PRS 101 / LMG12228)) (UniProt P24735); test: Activity of ampG deficient Pseudomonas aeruginosa PAK AmpC harboring pZY0908 conferring resistance to gentamycin at 50 ug/ml assessed as nitrocefin substrate hydrolysis per mg of protein after 2 hrs by UV spectrophotometry; outline: as §2
[14] = target: Beta-lactamase (Pseudomonas aeruginosa (strain ATCC 15692 / PAO1 / 1C / PRS 101 / LMG12228)) (UniProt P24735); test: Activity of ampD, […], ampDh2 deficient Pseudomonas aeruginosa PAO1 AmpC assessed as nitrocefin hydrolyzed per mg of protein at 1 ug/ml by UV spectrophotometry; outline: as §1
[15] = target: Beta-lactamase (Pseudomonas aeruginosa (strain ATCC 15692 / PAO1 / 1C / PRS 101 / LMG12228)) (UniProt P24735); test: Activity of ampG deficient Pseudomonas aeruginosa PAO1 AmpC assessed as nitrocefin hydrolyzed per mg of protein at 25 ug/ml by UV spectrophotometry; outline: as §1
[16] = target: Beta-lactamase (Pseudomonas aeruginosa (strain ATCC 15692 / PAO1 / 1C / PRS 101 / LMG12228)) (UniProt P24735); test: Activity of Pseudomonas aeruginosa PAK AmpC assessed as nitrocefin hydrolyzed per mg of protein at 1 ug/ml by UV spectrophotometry; outline: as §1
[17] = target: Beta-lactamase (Pseudomonas aeruginosa (strain ATCC 15692 / PAO1 / 1C / PRS 101 / LMG12228)) (UniProt P24735); test: Activity of Pseudomonas aeruginosa PAO1 AmpC assessed as nitrocefin hydrolyzed per mg of protein at 25 ug/ml by UV spectrophotometry; outline: as §1
[18] = target: Beta-lactamase (Pseudomonas aeruginosa (strain ATCC 15692 / PAO1 / 1C / PRS 101 / LMG12228)) (UniProt P24735); test: Activity of ampD, […], ampDh2 and ampG deficient Pseudomonas aeruginosa PAO1 AmpC assessed as nitrocefin hydrolyzed per mg of protein at 10 ug/ml by UV spectrophotometry; outline: as §1
[19] = target: Beta-lactamase (Pseudomonas aeruginosa (strain ATCC 15692 / PAO1 / 1C / PRS 101 / LMG12228)) (UniProt P24735); test: Activity of Pseudomonas aeruginosa PAK AmpC assessed as nitrocefin hydrolyzed per mg of protein at 25 ug/ml by UV spectrophotometry; outline: as §1
[20] = target: Beta-lactamase (Pseudomonas aeruginosa (strain ATCC 15692 / PAO1 / 1C / PRS 101 / LMG12228)) (UniProt P24735); test: Activity of ampG deficient Pseudomonas aeruginosa PAO1 AmpC at 50 ug/ml assessed as nitrocefin substrate hydrolysis per mg of protein after 2 hrs by UV spectrophotometry; outline: as §2
[21] = target: Beta-lactamase (Pseudomonas aeruginosa (strain ATCC 15692 / PAO1 / 1C / PRS 101 / LMG12228)) (UniProt P24735); test: Activity of ampD, ampDh2, ampDh3 and ampG deficient Pseudomonas aeruginosa PAO1 AmpC harboring pZY0901 conferring resistance to gentamycin at 50 ug/ml assessed as nitrocefin substrate hydrolysis per mg of protein after 2 hrs by UV spectrophotometry; outline: as §2
[22] = target: Beta-lactamase (Pseudomonas aeruginosa (strain ATCC 15692 / PAO1 / 1C / PRS 101 / LMG12228)) (UniProt P24735); test: Activity of ampD, […], ampDh2 deficient Pseudomonas aeruginosa PAO1 AmpC assessed as nitrocefin hydrolyzed per mg of protein at 10 ug/ml by UV spectrophotometry; outline: as §1
[23] = target: Beta-lactamase (Pseudomonas aeruginosa (strain ATCC 15692 / PAO1 / 1C / PRS 101 / LMG12228)) (UniProt P24735); test: Activity of ampG deficient Pseudomonas aeruginosa PAO1 AmpC assessed as nitrocefin hydrolyzed per mg of protein at 1 ug/ml by UV spectrophotometry; outline: as §1
[24] = target: Beta-lactamase AmpC (Enterobacter cloacae) (UniProt P05364); test: Activity of tetracycline resistant Escherichia coli SNO301-1 AmpC harboring pEC1C carrying ampC, ampR from Enterobacter cloacae at 50 ug/ml assessed as nitrocefin substrate hydrolysis per mg of protein after 2 hrs by UV spectrophotometry
[25] = target: Beta-lactamase (Pseudomonas aeruginosa (strain ATCC 15692 / PAO1 / 1C / PRS 101 / LMG12228)) (UniProt P24735); test: Activity of Pseudomonas aeruginosa PAK AmpC at 50 ug/ml assessed as nitrocefin substrate hydrolysis per mg of protein after 2 hrs by UV spectrophotometry; outline: as §2
[26] = target: Beta-lactamase (Pseudomonas aeruginosa (strain ATCC 15692 / PAO1 / 1C / PRS 101 / LMG12228)) (UniProt P24735); test: Activity of ampD, […], ampDh2 deficient Pseudomonas aeruginosa PAO1 AmpC assessed as nitrocefin hydrolyzed per mg of protein at 25 ug/ml by UV spectrophotometry; outline: as §1
[27] = target: Beta-lactamase AmpC (Enterobacter cloacae) (UniProt P05364); test: Activity of kanamycin resistant Escherichia coli SNO301-1 AmpC harboring pEC1C carrying ampC, ampR from Enterobacter cloacae at 50 ug/ml assessed as nitrocefin substrate hydrolysis per mg of protein after 2 hrs by UV spectrophotometry
[28] = target: Beta-lactamase (Pseudomonas aeruginosa (strain ATCC 15692 / PAO1 / 1C / PRS 101 / LMG12228)) (UniProt P24735); test: Activity of ampD, […], ampDh2 and ampG deficient Pseudomonas aeruginosa PAO1 AmpC assessed as nitrocefin hydrolyzed per mg of protein at 25 ug/ml by UV spectrophotometry; outline: as §1
[29] = target: Beta-lactamase (Pseudomonas aeruginosa (strain ATCC 15692 / PAO1 / 1C / PRS 101 / LMG12228)) (UniProt P24735); test: Activity of Pseudomonas aeruginosa PAO1 AmpC at 50 ug/ml assessed as nitrocefin substrate hydrolysis per mg of protein after 2 hrs by UV spectrophotometry; outline: as §2
[30] = target: Beta-lactamase (Pseudomonas aeruginosa (strain ATCC 15692 / PAO1 / 1C / PRS 101 / LMG12228)) (UniProt P24735); test: Activity of ampG deficient Pseudomonas aeruginosa PAK AmpC assessed as nitrocefin hydrolyzed per mg of protein at 25 ug/ml by UV spectrophotometry; outline: as §1

Sequence of Beta-lactamase (Pseudomonas aeruginosa (strain ATCC 15692 / PAO1 / 1C / PRS 101 / LMG12228)) (P24735 27-397 limits assumed): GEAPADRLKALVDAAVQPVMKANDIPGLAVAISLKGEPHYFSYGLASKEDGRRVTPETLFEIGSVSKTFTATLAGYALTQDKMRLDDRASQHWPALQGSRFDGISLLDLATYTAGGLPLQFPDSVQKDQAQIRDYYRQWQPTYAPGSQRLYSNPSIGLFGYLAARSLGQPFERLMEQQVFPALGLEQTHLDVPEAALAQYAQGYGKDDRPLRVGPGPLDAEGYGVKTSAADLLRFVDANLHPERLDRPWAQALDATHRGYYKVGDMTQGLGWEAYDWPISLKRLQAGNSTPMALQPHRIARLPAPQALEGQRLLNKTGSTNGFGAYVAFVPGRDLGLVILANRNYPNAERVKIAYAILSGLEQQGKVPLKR
Sequence of Beta-lactamase AmpC (Enterobacter cloacae) (P05364 whole entry, looked up): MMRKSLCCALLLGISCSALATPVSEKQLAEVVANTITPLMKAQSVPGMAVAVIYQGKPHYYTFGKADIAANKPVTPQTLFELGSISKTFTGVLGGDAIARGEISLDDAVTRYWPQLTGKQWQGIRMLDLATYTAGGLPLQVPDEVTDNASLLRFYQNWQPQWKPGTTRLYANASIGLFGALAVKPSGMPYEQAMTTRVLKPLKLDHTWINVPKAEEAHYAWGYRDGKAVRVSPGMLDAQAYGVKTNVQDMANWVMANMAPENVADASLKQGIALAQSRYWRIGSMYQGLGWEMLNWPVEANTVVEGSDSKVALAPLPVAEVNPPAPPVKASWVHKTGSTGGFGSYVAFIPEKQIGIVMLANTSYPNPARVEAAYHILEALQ

Structure (SMILES): CO[C@@]1(NC(=O)Cc2cccs2)C(=O)N2C(C(=O)O)=C(COC(N)=O)CS[C@@H]21
- Activity [1]: 10 nmol/min
- Activity [2]: 747 nmol/min
- Activity [3]: 2570 nmol/min
- Activity [4]: 36 nmol/min
- Activity [5]: 3250 nmol/min
- Activity [6]: 5 nmol/min
- Activity [7]: 2 nmol/min
- Activity [8]: 165 nmol/min
- Activity [9]: 0 nmol/min
- Activity [10]: 3440 nmol/min
- Activity [11]: 4 nmol/min
- Activity [12]: 0 nmol/min
- Activity [13]: 1300 nmol/min
- Activity [14]: 2980 nmol/min
- Activity [15]: 0 nmol/min
- Activity [16]: 152 nmol/min
- Activity [17]: 372 nmol/min
- Activity [18]: 8 nmol/min
- Activity [19]: 1070 nmol/min
- Activity [20]: 0 nmol/min
- Activity [21]: 8130 nmol/min
- Activity [22]: 3010 nmol/min
- Activity [23]: 3 nmol/min
- Activity [24]: 38 nmol/min
- Activity [25]: 1220 nmol/min
- Activity [26]: 3020 nmol/min
- Activity [27]: 3600 nmol/min
- Activity [28]: 0 nmol/min
- Activity [29]: 879 nmol/min
- Activity [30]: 0 nmol/min
